Published values pooled from the literature.
ALK C1156Y: ALK tyrosine kinase receptor (ALK, Homo sapiens, UniProt Q9UM73, C1156Y)
ALK: ALK tyrosine kinase receptor (ALK, Homo sapiens, UniProt Q9UM73)
ALK L1196M: ALK tyrosine kinase receptor (ALK, Homo sapiens, UniProt Q9UM73, L1196M)

Nc1ncnc2occ(-c3ccc(NC(=O)Nc4cc(C(F)(F)F)ccc4F)cc3)c12
remaining signal (ALK C1156Y; cell-free assay; 20 µM): 1.1%

CS(=O)(=O)c1cc(C2(NC(=O)c3cncc4c3cnn4-c3ccc(F)cc3)CC2)ccn1
remaining binding (ALK; cell-free assay; competition with immobilised ligand; 1 µM): 100%

O=C(Nc1cnn(-c2csc(C(=O)NC3COC3)c2)c1)Nc1c(F)cccc1Cl
remaining activity (ALK; enzyme activity; inhibitor; 5 µM): 89.2%

COc1cc2c(N3CCN(C(=O)Nc4ccc(OC(C)C)cc4)CC3)ncnc2cc1OCCCN1CCCCC1
remaining signal (ALK; cell-free assay; 0.5 µM): 103%

Cc1ccc(C(=O)Nc2ccc(CN3CCN(C)CC3)c(C(F)(F)F)c2)cc1C#Cc1cnc2cccnn12
remaining signal (ALK L1196M; cell-free assay; 23.5 nM): 99%

CC/C(=N\NC(=O)NCc1cccc(O)c1)c1ccc(O)c(C)c1O
inhibition (ALK tyrosine kinase receptor (ALK, Homo sapiens, UniProt Q9UM73, R1275Q); enzyme activity; inhibitor; 0.1 µM): 4.8%

O=C(CSc1nc2nccnc2c(=O)n1CCc1ccccc1)Nc1nccs1
inhibition (ALK; enzyme activity; inhibitor; 10 µM): 11%

CNC(=O)c1cc2c(Oc3ccc(NC(=O)C4(C(=O)Nc5ccc(F)cc5)CC4)cc3)ccnc2cc1OC
inhibition (ALK; enzyme activity; inhibitor; radiometric; 1 µM): 81%

Cc1cc(NC(=O)c2cccc3cc(-c4cccc5[nH]nc(N)c45)ccc23)ccc1F
activity vs control (ALK; enzyme activity; inhibitor; 0.1 µM): 140%

CC(=O)N1CCC(c2ccc(C(=O)NC3=NCCN3)cc2C(F)(F)F)CC1
remaining binding (ALK L1196M; cell-free assay; competition with immobilised ligand; 1 µM): 70%

COc1ccnn2ncc(-c3ccnc(N(C)C)n3)c12
remaining binding (ALK C1156Y; binding; 1 µM): 100%

CN(C)C(=O)Cn1cc(-c2nc([C@@](C)(c3ccc(-c4cnc(N)nc4)cc3)C3CC3)no2)cn1
remaining binding (ALK C1156Y; cell-free assay; competition with immobilised ligand; 1 µM): 98%

N[C@H]1CCN(c2nccc(-c3cnn4ncccc34)n2)C1
remaining binding (ALK; binding; 1 µM): 85%

COc1ccc2cc(OCC3(C(=O)O)CN(C(=O)c4ccc(F)cc4)C3)ccc2c1
remaining binding (ALK L1196M; cell-free assay; competition with immobilised ligand; 1 µM): 100%

Cc1ccc(NC(=O)c2ccc(C)c(C(F)(F)F)c2)cc1C#Cc1nn(C2CCC(O)CC2)c2ncnc(N)c12 (stereo not shown)
remaining signal (ALK; cell-free assay; 10 µM): 92%

CCCCN(CCCC)C(=O)CN1C[C@H](c2cc(OC)c3c(c2)OCO3)[C@@H](C(=O)O)[C@@H]1CC(C)(C)CCC
remaining binding (ALK L1196M; cell-free assay; competition with immobilised ligand; 1 µM): 100%

Cc1[nH]c(/C=C2\C(=O)Nc3ccc(F)cc32)c(C)c1C(=O)N[C@H]1CCN(C(=O)N(C)C)C1
remaining activity (ALK; enzyme activity; inhibitor; 0.1 µM): 109%

O=C(NCCCC1CCCCC1)c1ccc(CNC(=O)c2cnn(-c3ccccc3)c2C(F)(F)F)cc1
remaining binding (ALK L1196M; cell-free assay; competition with immobilised ligand; 0.1 µM): 100%

CN(C)c1ncc(F)c(-c2cnn3ncccc23)n1
remaining binding (ALK; binding; 1 µM): 90%
